For assay [1], the target named is T1, Bcl-2-like protein 1 (Homo sapiens, UniProt Q07817). The assay can be described thus: Binding affinity to Bcl-XL in 1% human serum by fluorescence polarization assay.
Target sequence in this assay (Q07817 whole entry): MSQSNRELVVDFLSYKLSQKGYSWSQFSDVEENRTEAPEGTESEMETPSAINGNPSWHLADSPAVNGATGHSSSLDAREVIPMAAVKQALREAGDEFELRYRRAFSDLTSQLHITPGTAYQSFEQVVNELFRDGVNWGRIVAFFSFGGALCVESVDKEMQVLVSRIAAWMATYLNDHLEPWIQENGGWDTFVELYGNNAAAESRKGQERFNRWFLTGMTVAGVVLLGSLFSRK
Assay [2] has as its target Apoptosis regulator Bcl-2 (Homo sapiens, UniProt P10415). The assay can be described thus: Binding affinity to Bcl2 by fluorescence polarization assay. (In general: Polarisation of emitted light reports the rotation of a fluorescent probe.)
The next assay concerns the target Albumin (Homo sapiens, UniProt P02768). As to the kind of experiment: Binding affinity for human serum albumin domain III.
Assay [3] has as its target T1, Bcl-2-like protein 1. As to the kind of experiment: Activity towards mouse FL5.12 cell line transfected with Bcl-XL in presence of 3% fetal bovine serum. It counts as functional. Summed up:
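Bcl-XL-transfected murine FL5.12 (IL-3 dependent) grown in RPMI with 10% FBS and WEHI-3B conditioned medium as the IL-3 source. Switched to IL-3-depleted, FBS-free medium for 2 days. Then placed in gelatin assay medium (3.4 mg/mL bovine gelatin) or 3% FBS assay medium. Serial compound dilutions added for 24 h. Viability read by MTS or CellTiter-Glo; duplicate values per determination; EC50.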
Target sequence in this assay (Q07817 whole entry): as above

The target in assay [4] is T1, Bcl-2-like protein 1. As to the kind of experiment: Binding affinity to Bcl-XL by fluorescence polarization assay.
Target sequence in this assay (Q07817 whole entry): as above
Assay [5] concerns A549. The assay can be described thus: Effect on viability of human A549 lung carcinoma cells at 20 uM after 48h by MTS assay in presence of 10% fetal bovine serum. It counts as functional, cell-based. Summed up:
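A549 seeded in DMEM with 5% FBS the day before. Medium removed and UV-C applied (start 32 mJ/cm², halved each step), then compound added in DMEM with 10% FBS. Viability by MTS at 48 h post-exposure, expressed as percent of untreated samples.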
In general terms: Formazan colour is commonly taken as a measure of viable cells.

A further assay deals with T2, Bcl-2-like protein 2 (Homo sapiens, UniProt Q92843).
T2 sequence (Q92843 whole entry): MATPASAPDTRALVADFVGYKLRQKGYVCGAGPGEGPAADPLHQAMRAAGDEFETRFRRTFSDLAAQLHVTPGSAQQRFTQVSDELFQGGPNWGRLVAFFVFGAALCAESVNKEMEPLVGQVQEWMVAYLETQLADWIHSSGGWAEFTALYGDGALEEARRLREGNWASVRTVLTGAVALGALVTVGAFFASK
The assay can be described thus: Binding affinity to Bclw.

Assay [6] relates to A549. The assay can be described thus: Antiproliferative activity against human A549 lung carcinoma cell xenograft tumor model in scid mice in presence of paclitaxel at MTD. It counts as functional. Summed up:
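A549 cells (5 × 10⁶ in 50% Matrigel) inoculated subcutaneously into flank; groups of equal tumor size (N = 10) assigned at ~250 mm³ (day 15). Dosing ip: agent 75 mg/kg/day days 16-36 in 5% Tween 80/20% PEG/75% 0.1 M NaPO₄ pH ~4.0; paclitaxel 30 mg/kg/day days 16, 20, 24. Calipers twice weekly, V = L × W²; %ILS as median time to 1 cm³.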

For assay [7], the system named is A549. The assay can be described thus: Effect of viability of human A549 lung carcinoma cells at 20uM after 48h by MTS assay in presence of paclitaxel. It counts as functional, cell-based. The procedure, abridged: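 A549 seeded in DMEM with 5% FBS the day before. Pretreated 48 h with paclitaxel serial 3-fold dilutions from 20 nM, then coincubated 48 h with paclitaxel plus compound in DMEM with 0.34% gelatin (serum-free). Viability by MTS, normalized to untreated cells.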

In assay [8] the target is Induced myeloid leukemia cell differentiation protein Mcl-1 (Homo sapiens, UniProt Q07820). As to the kind of experiment: Binding affinity to Mcl1.
Induced myeloid leukemia cell differentiation protein Mcl-1, sequence (Q07820 whole entry): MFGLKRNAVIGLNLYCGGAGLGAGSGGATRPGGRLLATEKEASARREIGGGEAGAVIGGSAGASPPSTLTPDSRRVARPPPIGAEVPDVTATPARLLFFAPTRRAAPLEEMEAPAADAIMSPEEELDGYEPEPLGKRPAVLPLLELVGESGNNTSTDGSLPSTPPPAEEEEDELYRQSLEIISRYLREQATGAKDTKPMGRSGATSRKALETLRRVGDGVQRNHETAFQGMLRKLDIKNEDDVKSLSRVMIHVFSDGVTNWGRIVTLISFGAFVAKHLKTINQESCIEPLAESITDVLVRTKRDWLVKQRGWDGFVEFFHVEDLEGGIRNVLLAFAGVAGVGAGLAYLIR
Assay [9] concerns the target T1, Bcl-2-like protein 1. As to conditions: 10 uM.
Target sequence in this assay (Q07817 whole entry): as the sequence (Q07817 whole entry) above
Assay [10] deals with T1, Bcl-2-like protein 1. As to the kind of experiment: Inhibitory activity against Bcl-XL in presence of HSA from 1% human serum. The procedure, abridged:
(§1)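 Competitive fluorescence polarization assay: serial compound dilutions compete with 30 nM f-Bad peptide (FITC-labelled) for binding to 60 nM Bcl-XL. Human serum (1%) or individual serum proteins are added to the assay buffer. Protein levels: HSA 0.42 mg/mL, HSA-III 0.146 mg/mL, α1-acid glycoprotein 0.0095 mg/mL. IC50 is calculated from duplicate values per determination.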
Target sequence in this assay (Q07817 whole entry): as above

Assay [11] addresses T1, Bcl-2-like protein 1. As to the kind of experiment: Inhibitory activity against Bcl-XL in presence of 1% human serum. The procedure, abridged:
as §1
Target sequence in this assay (Q07817 whole entry): as above

The target in assay [12] is T1, Bcl-2-like protein 1. As to the kind of experiment: Inhibitory activity against Bcl-XL in presence of alpha-1 acid glycoprotein from 1% human serum. The procedure, abridged:
as §1

In assay [13] the target is T1, Bcl-2-like protein 1. As to the kind of experiment: Inhibitory activity against Bcl-XL in presence of HSA3 from 1% human serum.
Target sequence in this assay (Q07817 whole entry, looked up): as the sequence (Q07817 whole entry) above

The source made the active and inactive calls. The calls are words filed in the database; no cut-off is given here. Bounds are passed on as bounds.

Here are results for 3 compounds from ChEMBL document CHEMBL1149415, “Discovery and structure-activity relationship of antagonists of B-cell lymphoma 2 family proteins with chemopotentiation activity in vitro and in vivo” (J Med Chem, 2006).

Apoptosis regulator Bcl-2, sequence (P10415 whole entry, the tested form may be a part): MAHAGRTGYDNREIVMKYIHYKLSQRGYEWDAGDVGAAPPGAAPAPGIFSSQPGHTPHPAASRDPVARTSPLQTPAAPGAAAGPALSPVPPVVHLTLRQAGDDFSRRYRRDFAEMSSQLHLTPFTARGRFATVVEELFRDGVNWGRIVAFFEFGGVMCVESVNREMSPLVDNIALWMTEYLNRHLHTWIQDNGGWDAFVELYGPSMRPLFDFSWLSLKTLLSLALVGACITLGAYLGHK
Albumin, sequence (P02768 whole entry, the tested form may be a part): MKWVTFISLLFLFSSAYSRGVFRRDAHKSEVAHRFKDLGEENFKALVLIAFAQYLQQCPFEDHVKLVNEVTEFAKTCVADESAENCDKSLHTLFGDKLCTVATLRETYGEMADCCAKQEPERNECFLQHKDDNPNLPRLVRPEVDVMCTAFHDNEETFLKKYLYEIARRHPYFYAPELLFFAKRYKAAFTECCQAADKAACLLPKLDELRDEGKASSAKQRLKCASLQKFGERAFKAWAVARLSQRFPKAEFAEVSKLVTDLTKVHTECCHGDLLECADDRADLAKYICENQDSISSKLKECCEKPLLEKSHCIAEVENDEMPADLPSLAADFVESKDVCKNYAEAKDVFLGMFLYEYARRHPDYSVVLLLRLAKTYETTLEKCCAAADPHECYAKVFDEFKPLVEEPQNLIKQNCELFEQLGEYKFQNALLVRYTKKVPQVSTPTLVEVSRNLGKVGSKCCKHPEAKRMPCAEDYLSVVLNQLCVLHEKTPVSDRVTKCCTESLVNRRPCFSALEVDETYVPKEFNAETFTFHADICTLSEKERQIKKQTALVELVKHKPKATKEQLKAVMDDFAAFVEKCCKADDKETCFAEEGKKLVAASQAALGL

Turning to `COc1cc(CCCN2CCOCC2)ccc1-c1ccc(C(=O)NS(=O)(=O)c2ccc(N[C@H](CCN(C)C)CSc3ccccc3)c([N+](=O)[O-])c2)cc1`, the Ki (in general, a dissociation constant, usually derived from enzyme kinetics or from competition with a known ligand) on Bcl-2-like protein 1 [1] is 148 nM; in assay [2], 116 nM; on Bcl-2-like protein 1 [4], under 0.5 nM. For the same compound, the Kd – broadly, the constant that tells how readily two partners part at equilibrium – on Albumin worked out at 94000 nM. For the same compound, the half-maximal effective concentration (EC50) – broadly, the midpoint of the concentration-response curve – on Bcl-2-like protein 1 [3] amounted to 2080 nM.
`CN(C)CC[C@H](CSc1ccccc1)Nc1ccc(S(=O)(=O)NC(=O)c2ccc(N3CCC(C)(C)CC3)cc2)cc1[N+](=O)[O-]`: the result in the assay with A549 [5] and in the assay on A549 [7] was Active. Moreover, the Ki at Bcl-2-like protein 1 [1] was determined as 360 nM; in assay [2], 67 nM; on Bcl-2-like protein 1 [4], 0.8 nM. Besides, the Kd at Albumin is 13600 nM; at Bcl-2-like protein 2 it was 459 nM; in assay [8], over 10000 nM. Moreover, at Bcl-2-like protein 1 [3], the 50% effective concentration (EC50) is 5100 nM. Also, the Activity in the assay on A549 [6] is 75%.
Turning to `O=C(NS(=O)(=O)c1ccc(NCCSc2ccccc2)c([N+](=O)[O-])c1)c1ccc(-c2ccc(F)cc2)cc1`, the Ki on Bcl-2-like protein 1 [1] came out at 2500 nM; in [2], 433 nM; at Bcl-2-like protein 1 [4], 36 nM. The inhibition (usually the change of the read-out against control, counted positive when it falls) against Bcl-2-like protein 1 [9] worked out at 1%. Moreover, the IC50 – broadly, the midpoint of a concentration-inhibition curve – on Bcl-2-like protein 1 [10] is over 10000 nM; at Bcl-2-like protein 1 [11], over 10000 nM; on Bcl-2-like protein 1 [12], 122 nM; on Bcl-2-like protein 1 [13] it was 6300 nM.
